Data as given in ChEMBL document CHEMBL1145412, “Impact of the 3,6,9-trioxadecyloxy group on desazadesferrithiocin analogue iron clearance and organ distribution” (J Med Chem, 2007).

Tests used:
Kidney [1] = assay: Distribution in kidney in non-iron overloaded Sprague-Dawley rat at 300 umol/kg, sc after 0.5 hrs; type: ADME, organism-based; settings: in vivo
Method in brief: (§1)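 Tissue distribution: rats dosed once sc at 300 µmol/kg. Plasma, kidney, liver, heart and pancreas sampled at 0.5, 1, 2 and 4 h. Plasma chelator reported in µM and tissue levels as nmol compound per g wet weight. n = 3 per time point.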

Rattus norvegicus [2] = assay: Iron-clearing efficiency in non-iron overloaded Sprague-Dawley rat assessed as excretion in bile at 300 umol/kg, po after 48 hrs relative to control; type: functional
Method in brief: (§2)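 Male Sprague-Dawley rats (400-450 g), bile-duct cannulated and not iron overloaded, given one oral 300 µmol/kg dose. Given in water, as monosodium salt (1 equiv NaOH) or in 40% Cremophor. Bile collected every 3 h for up to 48 h and urine every 24 h; iron by flame AAS. Efficiency = (treated minus control iron excretion) / theoretical 2:1 output, %; bile/urine split given.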

Kidney [3] = assay: Distribution in kidney in non-iron overloaded Sprague-Dawley rat at 300 umol/kg, sc after 1 hr; type: ADME, organism-based; settings: in vivo; method in brief: as §1
Sapajus apella [4] = assay: Iron-clearing efficiency in iron-loaded Cebus apella assessed as excretion in urine at 75 umol/kg, po relative to control; type: functional
Method in brief: (§3)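 Iron-loaded Cebus apella monkeys given the chelator orally, prepared as for rats except some solubilized in 40% Cremophor RH-40/water. Feces and urine collected at 24 h intervals from 4 d before to 5 d after dosing; iron by flame AAS. Efficiency = (2-day post-drug iron output minus 4-day pre-drug mean) / theoretical 2:1 output, %. Stool/urine split given. Mean ± SEM.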

Rattus norvegicus [5] = assay: Iron-clearing efficiency in non-iron overloaded Sprague-Dawley rat assessed as excretion in urine after 48 hrs at 300 umol/kg, po relative to control; type: functional; method in brief: as §2
Plasma [6] = assay: Distribution in plasma in non-iron overloaded Sprague-Dawley rat assessed as decrease in concentration at 300 umol/kg, sc after 2 hrs; type: ADME, organism-based; parameters: scale not given: the % may be the effect or the level left; settings: in vivo; method in brief: as §1
Plasma [7] = assay: Distribution in plasma in non-iron overloaded Sprague-Dawley rat assessed as decrease in concentration at 300 umol/kg, sc after 4 hrs; type: ADME, organism-based; parameters: scale not given: the % may be the effect or the level left; settings: in vivo; method in brief: as §1
Rattus norvegicus [8] = assay: Iron-clearing efficiency in non-iron overloaded Sprague-Dawley rat at 300 umol/kg, po after 48 hrs relative to control; type: functional; method in brief: as §2
Liver [9] = assay: Distribution in liver in non-iron overloaded Sprague-Dawley rat at 300 umol/kg, sc after 0.5 hrs; type: ADME, organism-based; settings: in vivo; method in brief: as §1
Kidney [10] = assay: Distribution in kidney in non-iron overloaded Sprague-Dawley rat at 300 umol/kg, sc after 2 hrs; type: ADME, organism-based; settings: in vivo; method in brief: as §1
Liver [11] = assay: Distribution in liver in non-iron overloaded Sprague-Dawley rat at 300 umol/kg, sc after 1 hr; type: ADME, organism-based; settings: in vivo; method in brief: as §1
[12] = Ratio of iron clearing efficiency in iron-overloaded Cebus apella to non-iron-overloaded Sprague-Dawley rat; type: functional
Method in brief: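 Performance ratio = mean ICE in iron-overloaded primates divided by mean ICE in non-overloaded rats.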

[13] = Distribution in pancreas per wet weight in non-iron overloaded Sprague-Dawley rat at 300 umol/kg, sc after 2 hrs; settings: in vivo
Plasma [14] = assay: Distribution in plasma in non-iron overloaded Sprague-Dawley rat assessed as decrease in concentration at 300 umol/kg, sc after 1 hr; type: ADME, organism-based; parameters: scale not given: the % may be the effect or the level left; settings: in vivo; method in brief: as §1
Kidney [15] = assay: Distribution in kidney in non-iron overloaded Sprague-Dawley rat at 300 umol/kg, sc after 4 hrs; type: ADME, organism-based; settings: in vivo; method in brief: as §1
[16] = Partition coefficient, log P in TRIS buffer at pH 7.4; type: physicochemical
Method in brief: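 Shake-flask direct method in TRIS buffer, pH 7.4. Reported as log of the fraction in the octanol layer (log Papp).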

Sapajus apella [17] = assay: Iron-clearing efficiency in iron-loaded Cebus apella assessed as excretion in stool at 75 umol/kg, po relative to control; type: functional; method in brief: as §3
[18] = Distribution in plasma in non-iron overloaded Sprague-Dawley rat at 300 umol/kg, sc after 0.5 hrs; type: ADME, organism-based; method in brief: as §1
Sapajus apella [19] = assay: Iron-clearing efficiency in iron-loaded Cebus apella at 75 umol/kg, po relative to control; type: functional; method in brief: as §3
Rattus norvegicus [20] = assay: Iron clearance in non-iron overloaded Sprague-Dawley rat at 300 umol/kg, po at 6 hrs; type: functional
Method in brief: (§4)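 Male Sprague-Dawley rats (400-450 g) with bile-duct cannulation and no iron overload, given a single oral 300 µmol/kg dose. Bile collected at 3 h intervals for up to 48 h. Iron measured by flame atomic absorption and reported as µg iron per kg body weight at each interval.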

Rattus norvegicus [21] = assay: Iron-clearing efficiency in non-iron overloaded Sprague-Dawley rat assessed as excretion in bile at 300 umol/kg, po relative to control; type: functional; method in brief: as §2
Rattus norvegicus [22] = assay: Iron-clearing efficiency in non-iron overloaded Sprague-Dawley rat assessed as excretion in urine at 300 umol/kg, po relative to control; type: functional; method in brief: as §2
Rattus norvegicus [23] = assay: Iron clearance in non-iron overloaded Sprague-Dawley rat at 300 umol/kg, po at 3 hrs; type: functional; method in brief: as §4
Rattus norvegicus [24] = assay: Iron clearing efficiency in non-iron overloaded Sprague-Dawley rat at 300 umol/kg, po in presence of 250 mg/kg/dose sodium benzoate; type: functional
Method in brief: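 Bile-duct-cannulated rats given the chelator orally at 300 µmol/kg. Sodium benzoate in distilled water, 250 mg/kg/dose sc, given 0.5 h before the chelator and then hourly for five more doses. Iron in bile and urine measured by flame AAS. Efficiency = (treated minus control iron excretion) / theoretical output for a 2:1 complex, as percent.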

Rattus norvegicus [25] = assay: Iron-clearing efficiency in non-iron overloaded Sprague-Dawley rat at 300 umol/kg, po relative to control; type: functional; method in brief: as §2

| Drug uptake (Kidney [1]) | Drug uptake (Kidney [3]) | Activity (Plasma [6]) | Activity (Plasma [7]) | Drug uptake (Liver [9]) | Drug uptake (Kidney [10]) | Drug uptake (Liver [11]) | Drug uptake [13] | Activity (Plasma [14]) | Drug uptake (Kidney [15]) | concentration at 0.5 h [18] | SMILES | Activity (Sapajus apella [4]) | Ratio [12] | Activity (Sapajus apella [17]) | Activity (Rattus norvegicus [21]) | Activity (Rattus norvegicus [22]) | Activity (Rattus norvegicus [23]) | further results |
| --- | --- | --- | --- | --- | --- | --- | --- | --- | --- | --- | --- | --- | --- | --- | --- | --- | --- | --- |
| 280 nmol/g | 259 nmol/g | 61% | 79% | 242 nmol/g | 145 nmol/g | 318 nmol/g | 16 nmol/g | 26% | 90 nmol/g | 62 µM | COCCOCCOCCOc1cccc(C2=N[C@@](C)(C(=O)[O-])CS2)c1O.[Na+] | 28% | 2.3 | 72% |  |  |  | Activity (Rattus norvegicus [2]): 95%; Activity (Rattus norvegicus [5]): 5%; Activity (Rattus norvegicus [8]): 10.6%; logD [16]: -1.22; Activity (Sapajus apella [19]): 24.5%; Activity (Rattus norvegicus [20]): 287 µg/kg |
|  |  |  |  |  |  |  |  |  |  |  | COc1ccc(O)c(C2=N[C@@](C)(C(=O)[O-])CS2)c1.[Na+] | 6% | 3 | 94% | 95% | 5% |  |  |
| 368 nmol/g | 252 nmol/g | 92% | 97% | 339 nmol/g | 41 nmol/g | 315 nmol/g | 30 nmol/g | 28% | 34 nmol/g | 194 µM | COCCOCCOCCOc1ccc(C2=N[C@@](C)(C(=O)O)CS2)c(O)c1 | 4% |  | 96% | 90% | 10% | 183 µg/kg | Activity (Rattus norvegicus [24]): 8.8% |
|  |  |  |  |  |  |  |  |  |  |  | COc1cccc(C2=N[C@@](C)(C(=O)[O-])CS2)c1O.[Na+] | 9% | 1.8 | 91% |  |  |  | Activity (Rattus norvegicus [2]): 99%; Activity (Rattus norvegicus [5]): 1%; Activity (Rattus norvegicus [8]): 12.4% |
|  |  |  |  |  |  |  |  |  |  |  | C[C@]1(C(=O)[O-])CSC(c2cc(O)ccc2O)=N1.[Na+] | 12% | 12.6 | 88% | 99% | 1% |  |  |
|  |  |  |  |  |  |  |  |  |  |  | C[C@]1(C(=O)[O-])CSC(c2cccc(O)c2O)=N1.[Na+] | 17% | 5 | 83% | 98% | 2% |  | Activity (Rattus norvegicus [25]): 4.6% |
|  |  |  |  |  |  |  |  |  |  |  | COc1ccc(C2=N[C@@](C)(C(=O)[O-])CS2)c(O)c1.[Na+] | 9% |  | 91% | 98% | 2% |  |  |
| 643 nmol/g | 435 nmol/g | 54% | 82% | 483 nmol/g | 321 nmol/g | 315 nmol/g | 30 nmol/g | 39% | 116 nmol/g | 324 µM | COCCOCCOCCOc1ccc(O)c(C2=N[C@@](C)(C(=O)[O-])CS2)c1.[Na+] | 44% | 1 | 56% | 98% | 2% | 388 µg/kg | Activity (Rattus norvegicus [25]): 8%; logD [16]: -1.27; Activity (Sapajus apella [19]): 8.1% |
|  | 179 nmol/g |  |  |  |  |  |  |  | 27 nmol/g |  | C[C@]1(C(=O)[O-])CSC(c2ccc(O)cc2O)=N1.[Na+] [DEFERITRIN SODIUM] | 12% |  | 88% | 100% | 0% | 68 µg/kg | Activity (Rattus norvegicus [24]): 12% |
